Common to all, as to type: functional
Experiment [1] deals with Staphylococcus aureus. Kind of experiment: Bactericidal activity against vancomycin-resistant Staphylococcus aureus VRSA10 after 18 hrs by broth microdilution method. Particulars: VRSA10, 18 h. The essentials: (§1)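 From MIC wells without visible growth, 5 uL spotted onto Tryptic soy agar, incubated 37 °C for at least 18 h; MBC taken as lowest concentration giving 99.9% growth inhibition.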
On the technique in general: Dilution methods test growth across graded concentrations, often in twofold steps.

Experiment [2] concerns Staphylococcus aureus. Kind of experiment: Antibacterial activity against methicillin-resistant Staphylococcus aureus USA200 NRS383 clinical isolate after 20 hrs by broth microdilution method. Particulars: USA200 NRS383, 20 h. Put shortly: (§2)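 CLSI broth microdilution in cation-adjusted Mueller Hinton broth; compounds serially diluted, triplicate samples; 37 °C, 20 h. MIC read visually as lowest concentration with no visible growth; mean of triplicate determinations reported.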

Experiment [3] deals with Staphylococcus aureus. Kind of experiment: Bactericidal activity against methicillin-resistant Staphylococcus aureus USA100 NRS382 clinical isolate after 18 hrs by broth microdilution method. Particulars: USA100 NRS382, 18 h. The essentials: as §1
In experiment [4] the test system is Staphylococcus aureus. The experiment is described as follows: Bactericidal activity against vancomycin-resistant Staphylococcus aureus VRSA4 after 18 hrs by broth microdilution method. Particulars: VRSA4, 18 h. The essentials:
as §1

The test system of experiment [5] is Staphylococcus aureus. The experiment is described as follows: Bactericidal activity against methicillin-resistant Staphylococcus aureus USA400 NRS123 clinical isolate after 18 hrs by broth microdilution method. As to conditions: USA400 NRS123, 18 h. The essentials:
as §1

Experiment [6] relates to Staphylococcus aureus. Kind of experiment: Antibacterial activity against Staphylococcus aureus RN4220 NRS107 clinical isolate after 20 hrs by broth microdilution method. As to conditions: RN4220 NRS107, 20 h. The essentials: as §2
Experiment [7] concerns Staphylococcus aureus. Kind of experiment: Antibacterial activity against methicillin-resistant Staphylococcus aureus USA300 NRS384 clinical isolate after 20 hrs by broth microdilution method. As to conditions: USA300 NRS384, 20 h. Put shortly: as §2
In experiment [8] the test system is Staphylococcus aureus. Kind of experiment: Antibacterial activity against methicillin-resistant Staphylococcus aureus USA200 NRS383 clinical isolate preincubated followed by bacterial subculturing for 2 weeks.
Experiment [9] has as its system Staphylococcus aureus. Kind of experiment: Antibacterial activity against methicillin-resistant Staphylococcus aureus USA300 NRS384 clinical isolate preincubated followed by bacterial subculturing for 2 weeks.
Experiment [10] concerns Staphylococcus aureus. Kind of experiment: Antibacterial activity against vancomycin-resistant Staphylococcus aureus VRSA10 after 20 hrs by broth microdilution method. As to conditions: VRSA10, 20 h. The essentials:
as §2

In experiment [11] the test system is Staphylococcus aureus. Kind of experiment: Antibacterial activity against vancomycin-resistant Staphylococcus aureus VRSA4 after 20 hrs by broth microdilution method. Particulars: VRSA4, 20 h. Put shortly:
as §2

Experiment [12] relates to Staphylococcus aureus. Kind of experiment: Bactericidal activity against Staphylococcus aureus RN4220 NRS107 clinical isolate after 18 hrs by broth microdilution method. As to conditions: RN4220 NRS107, 18 h. The essentials: as §1
The subject of experiment [13] is Staphylococcus aureus. Kind of experiment: Antibacterial activity against methicillin-resistant Staphylococcus aureus USA100 NRS382 clinical isolate after 20 hrs by broth microdilution method. Particulars: USA100 NRS382, 20 h. Put shortly: as §2
For experiment [14], the system named is Staphylococcus aureus. The experiment is described as follows: Bactericidal activity against methicillin-resistant Staphylococcus aureus USA300 NRS384 clinical isolate after 18 hrs by broth microdilution method. As to conditions: USA300 NRS384, 18 h. The essentials:
as §1

For experiment [15], the system named is Staphylococcus aureus. The experiment is described as follows: Antibacterial activity against methicillin-resistant Staphylococcus aureus USA400 NRS123 clinical isolate preincubated followed by bacterial subculturing for 2 weeks.
In experiment [16] the test system is Staphylococcus aureus. Kind of experiment: Antibacterial activity against methicillin-resistant Staphylococcus aureus USA400 NRS123 clinical isolate after 20 hrs by broth microdilution method. As to conditions: USA400 NRS123, 20 h. The essentials: as §2
Experiment [17] relates to Staphylococcus aureus. The experiment is described as follows: Bactericidal activity against methicillin-resistant Staphylococcus aureus USA200 NRS383 clinical isolate after 18 hrs by broth microdilution method. Particulars: USA200 NRS383, 18 h. The essentials:
as §1

Experiment [18] relates to Staphylococcus aureus. The experiment is described as follows: Antibacterial activity against methicillin-resistant Staphylococcus aureus USA100 NRS382 clinical isolate preincubated followed by bacterial subculturing for 2 weeks.

Converted amounts (≈) assume the structure as drawn. The source made the active and inactive calls. No cut-off for these calls is given here. Bounds are passed on as bounds.

As usually defined, the MBC is the lowest tested concentration that kills the bacteria rather than only halting them. Low readings indicate greater bactericidal potency, high ones weaker bactericidal potency. By MIC is commonly meant the least concentration at which growth counts as inhibited.

`C/C(=N\NC(=N)N)c1ccc(NC(=O)Nc2ccc(OCC(C)C)cc2)cc1`: the MBC was found to be 8 µg/mL (≈ 20.9 µM) in experiment [1]; 8 µg/mL (≈ 20.9 µM) in experiment [3]; 8 µg/mL (≈ 20.9 µM) in experiment [4]; 16 µg/mL (≈ 41.8 µM) in experiment [5]; 4 µg/mL (≈ 10.5 µM) in [12]; 8 µg/mL (≈ 20.9 µM) in experiment [14]. In experiment [17], this molecule displayed an MBC of 4 µg/mL (≈ 10.5 µM). The MIC is 4 µg/mL (≈ 10.5 µM) in experiment [2]; 4 µg/mL (≈ 10.5 µM) in [6]; 4 µg/mL (≈ 10.5 µM) in experiment [7]; 4 µg/mL (≈ 10.5 µM) in experiment [10]; 4 µg/mL (≈ 10.5 µM) in experiment [11]; 8 µg/mL (≈ 20.9 µM) in experiment [13]. The molecule further had an MIC in experiment [16] of 8 µg/mL (≈ 20.9 µM). Further, the result in experiment [8], in experiment [9], in experiment [15] and in experiment [18] was Active.
As for `C/C(=N\NC(=N)N)c1ccc(NC(=O)Nc2ccc(OCc3ccccc3)cc2)cc1`, the MBC in experiment [1] was over 64 µg/mL; in [3] it was over 128 µg/mL; in experiment [4], 8 µg/mL (≈ 19.2 µM); in experiment [5], over 64 µg/mL; in experiment [12], 8 µg/mL (≈ 19.2 µM); in [14] it was 8 µg/mL (≈ 19.2 µM). The MBC in experiment [17] was determined as 16 µg/mL (≈ 38.4 µM). For the same molecule, the MIC in [2] turned out to be 8 µg/mL (≈ 19.2 µM); in [6] it was 8 µg/mL (≈ 19.2 µM); in experiment [7] it was 8 µg/mL (≈ 19.2 µM); in experiment [10] it was 8 µg/mL (≈ 19.2 µM); in experiment [11], 8 µg/mL (≈ 19.2 µM); in experiment [13], 4 µg/mL (≈ 9.6 µM). The molecule also displayed an MIC in experiment [16] of 8 µg/mL (≈ 19.2 µM). For the same molecule, the outcome in experiment [8], in experiment [9], in experiment [15] and in [18] was Active.
The molecule `C/C(=N\NC(=N)N)c1ccc(NC(=O)Cc2ccc(F)cc2)cc1` returned an MIC in [16] of 16 µg/mL (≈ 48.9 µM).
For `CCC(CC)COc1ccc(NC(=O)Nc2ccc(/C(C)=N/NC(=N)N)cc2)cc1`, the result in experiment [8], in [9], in [15] and in experiment [18] was Active. Inhibition of growth in [13] (MIC) required 128 µg/mL (≈ 312 µM).
In turn, `C/C(=N\NC(=N)N)c1ccc(NC(=O)Nc2ccc(I)cc2)cc1` returned an MIC in experiment [16] of 10 µg/mL (≈ 22.9 µM).
For the molecule `C/C(=N\NC(=N)N)c1ccc(NC(=O)c2cc(-c3ccccc3)n(C)n2)cc1`, the MIC in experiment [16] is over 32 µg/mL.
As for `COc1ccc(C(=O)Nc2ccc(/C(C)=N/NC(=N)N)cc2)cc1OC`, inhibition of growth in experiment [16] (MIC) required 16 µg/mL (≈ 45 µM).
The molecule `C/C(=N\NC(=N)N)c1ccc(NC(=O)c2cc(C)oc2C)cc1` came in with an MIC in [16] of 24 µg/mL (≈ 76.6 µM).
The same measure, in the same setting: with `C/C(=N\NC(=N)N)c1ccc(NC(=O)Nc2nc3ccccc3s2)cc1` the figure was 10 µg/mL (≈ 27.2 µM); with `C/C(=N\NC(=N)N)c1ccc(NC(=O)c2cccc(Oc3ccccc3)c2)cc1`, 16 µg/mL (≈ 41.3 µM).
As to `CC(=O)NC[C@H]1CN(c2ccc(N3CCOCC3)c(F)c2)C(=O)O1` [LINEZOLID], the MBC in experiment [1] amounted to 16 µg/mL (≈ 47.4 µM); in [3] it was 16 µg/mL (≈ 47.4 µM); in experiment [4] it was 8 µg/mL (≈ 23.7 µM); in experiment [5], 32 µg/mL (≈ 94.9 µM); in experiment [12] it was 32 µg/mL (≈ 94.9 µM); in experiment [14] it was 16 µg/mL (≈ 47.4 µM). In [17], this molecule came in with an MBC of 32 µg/mL (≈ 94.9 µM).
`C/C(=N\NC(=N)N)c1ccc(NC(=O)c2ccc3c(c2)OCCN3C)cc1` registered an MIC in experiment [16] of 16 µg/mL (≈ 43.7 µM).
For the molecule `CC(=O)Oc1ccccc1C(=O)Nc1ccc(/C(C)=N/NC(=N)N)cc1`, the MIC in experiment [16] was over 32 µg/mL.
Take `C/C(=N\NC(=N)N)c1ccc(NC(=O)Nc2ccc(OC3CCCC3)cc2)cc1`: the MIC in [2] and in experiment [13] was 64 µg/mL (≈ 162 µM) each time. Also, the MBC was 64 µg/mL (≈ 162 µM) in experiment [3] and 128 µg/mL (≈ 324 µM) in [17]. Moreover, the result in experiment [8], in [9], in experiment [15] and in [18] was Active.
As to `C/C(=N\NC(=N)N)c1ccc(NC(=O)Cc2cc(F)cc(F)c2)cc1`, the MIC in experiment [16] was determined as 16 µg/mL (≈ 46.3 µM).
Regarding `C/C(=N\NC(=N)N)c1ccc(NC(=O)c2cc(F)c(F)c(F)c2)cc1`, the MIC in experiment [16] was determined as 16 µg/mL (≈ 45.8 µM).

The values are drawn from ChEMBL document CHEMBL4014276, “Diphenylurea derivatives for combating methicillin- and vancomycin-resistant Staphylococcus aureus” (Eur J Med Chem, 2017).
